Marks after values point to notes of the source that are not given here.
Experiments:
Xanthones in serum = format: in vivo, Balb/c nu/nu mice; conditions: for Identified in serum by HPLC-MS: mice fed diet with α-MG, not detected by HPLC-DAD
[1] = Xanthones in tumor tissue; format: in vivo, Balb/c nu/nu mice; conditions: for Tumor at 2 weeks, Free / Tumor at 4 weeks, Free / Tumor at 2 weeks, Conjugates / Tumor at 4 weeks, Conjugates: tumor tissue, diet 901 mg/kg xanthones; for Tumor at 2 weeks, Free / Tumor at 2 weeks, Conjugates: 2 weeks after injection of HT-29 cells; for Tumor at 4 weeks, Free / Tumor at 4 weeks, Conjugates: 4 weeks after injection of HT-29 cells; for Tumor at 2 weeks, Conjugates / Tumor at 4 weeks, Conjugates: nd = not detected; for Share of total xanthones in tumors: tentatively identified
HT-29 cells = assay: HT-29 colon cell xenograft growth in mice fed diet with α-MG; format: in vivo, Balb/c nu/nu mice; conditions: diet 900 mg α-MG/kg
β-catenin [2] = assay: β-catenin content in HT-29 cells by ELISA; format: cell-based, human; conditions: 24 h
Summary of the method: (§1)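 HT-29 cells were seeded at 2 × 10⁵ cells/well in 6-well dishes. At 70% confluence, monolayers got basal McCoy's medium without or with test compound (6 and 12 µmol/L) for 24 h at 37°C. Cells were washed twice with ice-cold PBS and pelleted (800 × g, 4°C, 10 min), then lysed in ice-cold lysis buffer. Protein was measured with a commercial ELISA kit. Data are means ± SD versus control, compared by Welch's unpaired t-test.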

[3] = human subjects after mangosteen juice blend containing 94 mg/mL α-MG; cited from earlier work
[4] = Food intake and body weight of mice fed diet with α-MG; format: in vivo, Balb/c nu/nu mice; conditions: 845 mg/kg α-MG (901 mg total xanthones/kg) in the diet
Summary of the method: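 Female athymic Balb/c nu/nu mice arrived at 4 weeks of age and were acclimated 4 days on AIN-93G diet. They were randomized (n = 24/group) to γ-irradiated AIN-93G without or with a nominal 900 mg/kg test compound, given ad libitum; actual diet content was determined by extraction. Food intake, appearance/behaviour and body weight were checked after 3 and 7 days. Groups were compared by one-way ANOVA with Dunnett's post-test.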

β-catenin [5] = assay: β-catenin in tumor tissue homogenates by ELISA; format: in vivo, Balb/c nu/nu mice; conditions: mice fed diet with α-MG; 4 weeks after injection of cells; control diet 19.1 ± 1.9
BcL-2 [6] = assay: BcL-2 in tumor tissue homogenates by ELISA; format: in vivo, Balb/c nu/nu mice; conditions: mice fed diet with α-MG; 4 weeks after injection of cells; control diet 17.2 ±0.8
[7] = rats, gastric administration of 20 mg/kg in water containing 2% ethanol plus 2% Tween-80; cited from earlier work
BcL-2 [8] = assay: BcL-2 content in HT-29 cells by ELISA; format: cell-based, human; conditions: 24 h
Summary of the method: as §1

Xanthones in liver = format: in vivo, Balb/c nu/nu mice; conditions: control- and tumor-bearing mice; tentatively identified
[9] = 2 weeks after injection of HT-29 cells
[10] = 4 weeks after injection of HT-29 cells
[11] = 6 µmol/L, preconfluent HT-29 cells

In the case of `COc1c(O)cc2oc3cc4c(c(O)c3c(=O)c2c1CC=C(C)C)C=CC(C)(C)O4` [9-Hydroxycalabaxanthone], the “Identified in serum by HPLC-MS” value (Xanthones in serum) is reported as “Low concentrations”, the “Tumor at 2 weeks, Free” value [1] is reported as 0.22 ± 0.09 ^a) µg/g and the “Tumor at 4 weeks, Free” value [1] is reported as 0.32 ± 0.11 ^a) µg/g.

In the case of `COc1c(O)cc2oc3cc(O)c(CC=C(C)C)c(O)c3c(=O)c2c1CC=C(C)C` [α-MG, α-mangostin], the “Tumor mass less than control diet” value (HT-29 cells; [9]) is reported as 27%, the “Tumor volume less than in mice fed the diet without α-MG” value (HT-29 cells; [9]) is reported as 41% and the “Tumor mass less than control diet” value (HT-29 cells; [10]) is reported as 41%. For the same molecule, the “Tumor volume less than in mice fed the diet without α-MG” value (HT-29 cells; [10]) was 36%, the “Decrease of β-catenin vs vehicle only” value (β-catenin [2]; [11]) was 24 ± 2% and the “Cellular content of β-catenin less than control cultures” value (β-catenin [2]; 12 µmol/L, HT-29 cells) was 39 ± 3%. For the same molecule, the “Concentration of conjugated α-MG in serum” value (Xanthones in serum; mice with tumors for 2 weeks) was 1000 ± 100 ng/mL, the “α-MG in serum, without enzyme treatment (free)” value (Xanthones in serum; nontumor-bearing and tumor-bearing mice fed diet with α-MG for 5 weeks) was 15 ± 1 ng/mL and the “Concentration of total α-MG in serum” value (Xanthones in serum; nontumor-bearing mice, 4 weeks, glucuronidase/sulfatase treated) was 1900 ± 300 ng/mL. For the same molecule, the “Cmax of free α-MG in plasma” value [3] was 3.1 µM, the Body weight [4] was “not significantly altered” and the Food intake [4] was “not significantly altered”. The “β-catenin concentration in tumors” value (β-catenin [5]) was 11.2 ± 0.7 pg/mg protein, the “Share of tumor α-MG that is conjugated” value ([1]; 2 weeks postinjection) was 60% and the “Free and conjugated α-MG concentration in tumor tissue” value ([1]; 4 weeks postinjection) was 3.6 ± 0.1. The “Share of tumor α-MG that is conjugated” value ([1]; 4 weeks postinjection) was 52%, the “Tumor at 2 weeks, Free” value [1] was 0.51 ± 0.02 ^b) µg/g and the “Tumor at 2 weeks, Conjugates” value [1] was 0.76 ± 0.03 ^c) µg/g. For the same molecule, the “Tumor at 4 weeks, Free” value [1] was 1.71 ± 0.06 ^a) µg/g, the “Tumor at 4 weeks, Conjugates” value [1] was 1.87 ± 0.06 ^a) µg/g and the “BcL-2 concentration in tumors” value (BcL-2 [6]) was 3.9 ± 0.5 pg/mg protein. The Absorption [7] was “extremely low”, the “Decrease of BcL-2 vs vehicle only” value (BcL-2 [8]; [11]) was 27 ± 3% and the “Cellular content of BcL-2 less than control cultures” value (BcL-2 [8]; 12 µmol/L, HT-29 cells) was 44 ± 4%.

For `COc1cc2oc3cc(O)c(OC)c(CC=C(C)C)c3c(=O)c2c(O)c1CC=C(C)C` [β-MG, β-mangostin], the “Identified in serum by HPLC-MS” value (Xanthones in serum) was “Low concentrations”, the “Share of the total xanthones in the liver” value (Xanthones in liver) was “approx. 85%” and the “Share of total xanthones in tumors” value ([1]; 2 weeks after injection) was 41%. For the same molecule, the “Phase II conjugates as share of tumor β-MG” value ([1]; 4 weeks) was 40%, the “Share of total xanthones in tumors” value ([1]; 4 weeks after injection) was 45% and the “Tumor at 2 weeks, Free” value [1] was 1.54 ± 0.16 ^b) µg/g. For the same molecule, the “Tumor at 2 weeks, Conjugates” value [1] was “not detected”, the “Tumor at 4 weeks, Free” value [1] was 2.68 ± 0.17 ^a) µg/g and the “Tumor at 4 weeks, Conjugates” value [1] was 1.83 ± 0.17 ^b) µg/g.
